Measured values taken from BindingDB's records for doi:10.1021/jm960074e (National Cancer Institute-Bethesda, 1996).
pIC50: −log10 of the molar value.

Target: Integrase (Human immunodeficiency virus 1, UniProt Q7ZJM1)
Test: Inhibitory activity against HIV-1 integrase
Method in brief: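 Purified recombinant wild-type HIV-1 integrase, 200 nM final, preincubated with inhibitor for 30 min at 30 °C. Buffer: 25 mM MOPS pH 7.2, 7.5 mM MnCl2, 50 mM NaCl, 10% DMSO, 10% glycerol, BSA, DTT, 2-mercaptoethanol. Then 20 nM 5'-32P-labeled 21mer U5 duplex added for 60 min. Products run on denaturing 20% polyacrylamide gel and quantified by phosphorimager.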

Sequence of Integrase (Q7ZJM1 whole entry): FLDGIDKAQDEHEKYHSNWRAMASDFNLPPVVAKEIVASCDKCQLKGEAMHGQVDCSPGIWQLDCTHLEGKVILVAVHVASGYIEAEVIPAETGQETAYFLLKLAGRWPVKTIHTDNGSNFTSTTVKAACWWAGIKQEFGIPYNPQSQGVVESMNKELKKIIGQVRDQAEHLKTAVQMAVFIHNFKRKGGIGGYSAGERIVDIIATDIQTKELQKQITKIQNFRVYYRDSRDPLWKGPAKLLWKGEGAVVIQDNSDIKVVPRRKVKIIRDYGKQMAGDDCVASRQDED

SMILES	pIC50
Cc1ccc(S(=O)(=O)NN=C(CCN2CCCC2)CC(c2ccccc2)c2c(O)c3ccccc3oc2=O)cc1 (stereo not given) [NSC-647410]	< 4.00
CC(=C1C(=O)C(=O)c2ccccc2C1=O)c1c(O)c(O)c2ccccc2c1O [2-hydroxy-3-[1-(3-hydroxy-1,4-dioxo-1,4-dihydro-2-naphthalenyl)ethyl]-1,4-dihydro-1,4-naphthalenedione]	< 4.00
O=C(c1cccc([N+](=O)[O-])c1)c1c(O)c2ccccc2oc1=O [NSC-133800]	< 4.00
COc1cc(C(=C2C(=O)C(=O)c3ccccc3C2=O)c2c(O)c(O)c3ccccc3c2O)cc(OC)c1OC [NSC-117278]	< 4.00

Second part, the compound after the results:

pIC50	SMILES
< 4.00	CN(C)c1ccc(C(=C2C(=O)C(=O)c3ccccc3C2=O)c2c(O)c(O)c3ccccc3c2O)cc1 [NSC-92203]
< 4.00	O=C1C(=O)c2ccccc2C(=O)C1=C(c1ccc(Cl)cc1)c1c(O)c(O)c2ccccc2c1O [2-[4-chlorophenyl(3-hydroxy-1,4-dioxo-1,4-dihydro-2-naphthalenyl)methyl]-3-hydroxy-1,4-dihydro-1,4-naphthalenedione]
< 4.00	O=C1Oc2ccccc2C(O)C1Cc1c(O)c2ccccc2oc1=O (stereo not given) [NSC-41834]
< 4.00	CC(=O)c1cccc(NC(=O)C(=O)c2c(O)c3ccccc3oc2=O)c1 [N-(3-Acetyl-phenyl)-2-(4-hydroxy-2-oxo-2H-chromen-3-yl)-2-oxo-acetamide]
< 4.00	O=C1C(=O)C(Sc2ccccc2)C(=O)c2ccccc21 (stereo not given) [NSC-108029]
4.00	CCOc1ccc(C(=C2C(=O)C(=O)c3ccccc3C2=O)c2c(O)c(O)c3ccccc3c2O)cc1OC [2-[4-ethoxy-3-methoxyphenyl(3-hydroxy-1,4-dioxo-1,4-dihydro-2-naphthalenyl)methyl]-3-hydroxy-1,4-dihydro-1,4-naphthalenedione]
